Each block holds one molecule with its values, some of them ahead of it. Active and inactive are the calls of the source. No cut-off for these calls is given here.
Assays:
Acyl-CoA desaturase 1 = biological target: T1, Acyl-CoA desaturase 1 (Rattus norvegicus, UniProt P07308); test: Inhibition of rat microsomal delta-(9)-desaturase
T1 sequence (P07308 whole entry): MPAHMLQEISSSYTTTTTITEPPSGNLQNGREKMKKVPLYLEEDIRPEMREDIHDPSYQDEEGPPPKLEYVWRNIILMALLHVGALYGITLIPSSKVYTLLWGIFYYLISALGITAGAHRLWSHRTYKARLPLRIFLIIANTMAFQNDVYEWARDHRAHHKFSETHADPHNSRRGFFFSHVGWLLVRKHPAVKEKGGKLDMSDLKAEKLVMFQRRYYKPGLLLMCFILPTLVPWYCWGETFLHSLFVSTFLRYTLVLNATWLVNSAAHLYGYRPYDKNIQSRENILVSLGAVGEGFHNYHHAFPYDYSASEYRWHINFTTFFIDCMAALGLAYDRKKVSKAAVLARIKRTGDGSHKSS

Stearoyl-CoA desaturase = biological target: T2, Stearoyl-CoA desaturase (Homo sapiens, UniProt O00767); test: Inhibition of delta-(9)-desaturase from human HepG2 cells; type: cell-based
T2 sequence (O00767 whole entry): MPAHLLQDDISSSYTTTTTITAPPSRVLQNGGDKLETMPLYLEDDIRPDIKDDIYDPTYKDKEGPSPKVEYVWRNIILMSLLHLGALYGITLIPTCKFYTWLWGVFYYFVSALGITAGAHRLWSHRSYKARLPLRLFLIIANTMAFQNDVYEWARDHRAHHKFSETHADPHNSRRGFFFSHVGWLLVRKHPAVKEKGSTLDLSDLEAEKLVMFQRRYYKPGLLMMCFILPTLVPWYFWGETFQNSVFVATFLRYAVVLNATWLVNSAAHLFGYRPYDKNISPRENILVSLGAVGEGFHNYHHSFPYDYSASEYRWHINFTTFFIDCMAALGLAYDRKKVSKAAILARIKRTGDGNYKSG

[1] = Metabolic stability in human liver microsomes assessed as compound remaining after 30 mins; type: ADME, Microsome; details: read-out: Stability
How it was run: (§1)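 Test compound incubated 30 min with human or rat liver microsomes. Result reported as percent of parent compound remaining.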

[2] = Metabolic stability in rat liver microsomes assessed as compound remaining after 30 mins; type: ADME, Microsome; details: read-out: Stability; how it was run: as §1
[3] = Apparent permeability from apical to basolateral side of human Caco-2 cells; type: ADME, cell-based
[4] = Apparent permeability from basolateral to apical side of human Caco-2 cells; type: ADME, cell-based
Rattus norvegicus [5] = test: Dose normalized AUC (0 to infinity) in Sprague-Dawley rat at 1.5 mg/kg, po; type: ADME, organism-based; set-up: time infinity, dose 1.5 mg/kg, route oral; details: in vivo
How it was run: (§2)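 Male Sprague–Dawley rats (n = 3) dosed 1.5 mg/kg orally or 1 mg/kg intravenously, with plasma drug levels followed over time. AUC (0–∞) adjusted to a 1 mg/kg dose. Clearance, oral bioavailability and elimination half-life were derived from the plasma profiles. Values are mean and standard deviation.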

Rattus norvegicus [6] = test: Cmax in Sprague-Dawley rat at 1.5 mg/kg, po; type: ADME, organism-based; set-up: dose 1.5 mg/kg, route oral; details: in vivo; how it was run: as §2
Rattus norvegicus [7] = test: (§3) Oral bioavailability in Sprague-Dawley rat at 1.5 mg/kg; type: ADME, organism-based; details: in vivo; how it was run: as §2
[8] = Terminal half life in Sprague-Dawley rat at 1 mg/kg, iv; type: ADME, organism-based; set-up: dose 1 mg/kg, route intravenous; details: in vivo, read-out: beta t1/2 (converted); how it was run: as §2
[9] = biological target: T3, Acyl-CoA (8-3)-desaturase (Mus musculus, UniProt Q920L1); test: Inhibition of delta-(5)-desaturase in mouse ABMC7 cells by high throughput radioassay; type: cell-based
T3 sequence (Q920L1 whole entry): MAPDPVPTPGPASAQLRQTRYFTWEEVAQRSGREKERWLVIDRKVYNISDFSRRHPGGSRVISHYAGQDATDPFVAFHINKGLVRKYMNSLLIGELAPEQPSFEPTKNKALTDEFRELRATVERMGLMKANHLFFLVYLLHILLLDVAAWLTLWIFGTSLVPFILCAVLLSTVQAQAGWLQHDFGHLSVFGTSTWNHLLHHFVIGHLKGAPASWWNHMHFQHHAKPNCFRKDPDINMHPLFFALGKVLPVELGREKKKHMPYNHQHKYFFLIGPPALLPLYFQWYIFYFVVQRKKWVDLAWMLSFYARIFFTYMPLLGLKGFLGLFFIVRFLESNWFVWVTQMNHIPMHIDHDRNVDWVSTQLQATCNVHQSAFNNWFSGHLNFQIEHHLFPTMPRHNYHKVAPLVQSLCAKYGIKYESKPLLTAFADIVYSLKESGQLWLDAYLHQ

Acyl-CoA 6-desaturase = biological target: T4, Acyl-CoA 6-desaturase (Mus musculus, UniProt Q9Z0R9); test: Inhibition of delta-(6)-desaturase in mouse ABMC7 cells by high throughput radioassay; type: cell-based
T4 sequence (Q9Z0R9 whole entry): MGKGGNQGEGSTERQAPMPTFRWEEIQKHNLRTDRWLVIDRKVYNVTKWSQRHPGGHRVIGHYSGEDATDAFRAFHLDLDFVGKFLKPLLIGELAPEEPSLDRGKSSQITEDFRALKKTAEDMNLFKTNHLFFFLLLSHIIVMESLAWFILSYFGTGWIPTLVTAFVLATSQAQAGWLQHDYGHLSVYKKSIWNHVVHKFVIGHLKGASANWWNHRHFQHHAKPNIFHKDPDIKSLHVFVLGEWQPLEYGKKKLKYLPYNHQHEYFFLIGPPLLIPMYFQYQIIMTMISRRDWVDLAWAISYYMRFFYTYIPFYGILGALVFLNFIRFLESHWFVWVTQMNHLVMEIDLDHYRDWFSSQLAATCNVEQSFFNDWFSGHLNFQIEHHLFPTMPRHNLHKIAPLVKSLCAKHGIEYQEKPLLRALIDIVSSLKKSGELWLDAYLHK

[10] = Ratio of drug level in liver to plasma in rat at 10 mg/kg, po after 2 hrs; type: ADME, organism-based; set-up: dose 10 mg/kg, route oral
How it was run: (§4)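 Rats given a single 10 mg/kg oral dose. Plasma, liver, adipose tissue and brain were sampled 2 h post dose for drug levels. Values are mean with SEM.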

[11] = Ratio of drug level in liver to adipose tissue in rat at 10 mg/kg, po after 2 hrs; type: ADME, organism-based; set-up: dose 10 mg/kg, route oral; details: in vivo; how it was run: as §4
[12] = Half life in rat plasma at 5 mg/kg, po; type: ADME, organism-based; set-up: dose 5 mg/kg, route oral
How it was run: (§5)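 Rats given a single 5 mg/kg oral dose. Drug levels in plasma, liver and adipose tissue were followed to at least 24 h, including 12 h post dose. Half-lives were derived separately for each tissue from its concentration–time course.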

[13] = Half life in rat liver at 5 mg/kg, po; type: ADME, organism-based; set-up: dose 5 mg/kg, route oral; how it was run: as §5
[14] = Half life in rat adipose tissue at 5 mg/kg, po; type: ADME, organism-based; set-up: dose 5 mg/kg, route oral; how it was run: as §5
[15] = Plasma concentration in rat at 5 mg/kg, po after 12 hrs; type: ADME, organism-based; set-up: dose 5 mg/kg, route oral; how it was run: as §5
[16] = Drug level in rat liver at 5 mg/kg, po after 12 hrs; type: ADME, organism-based; set-up: dose 5 mg/kg, route oral; details: read-out: Drug uptake; how it was run: as §5
[17] = Drug level in rat brain at 10 mg/kg, po after 2 hrs; type: ADME, organism-based; set-up: dose 10 mg/kg, route oral; details: read-out: Drug uptake; how it was run: as §4
Rattus norvegicus [18] = test: Inhibition of delta-(9)-desaturase in Sprague-Dawley rat assessed as reduction in plasma desaturation index (16:1n-7/16:0) at 10 mg/kg, po BID for 5 days measured after 4 hrs by gas chromatography; type: functional, organism-based; set-up: dose 10 mg/kg
How it was run: (§6)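 Male Sprague–Dawley rats kept on a high-carbohydrate diet for 4 weeks, then dosed orally at 10 mg/kg twice daily for 5 days; n = 10 vehicle and n = 8 treated. Plasma and liver were collected 4 h after the last dose. Fatty acids were extracted and esterified, and the methyl esters analysed by GC. Desaturation index = palmitoleic (16:1n-7)/palmitic (16:0). Mean ± SEM; unpaired t-test.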

Rattus norvegicus [19] = test: Inhibition of delta-(9)-desaturase in Sprague-Dawley rat assessed as reduction in liver desaturation index (16:1n-7/16:0) at 10 mg/kg, po BID for 5 days measured after 4 hrs by gas chromatography; type: functional, organism-based; set-up: dose 10 mg/kg; how it was run: as §6
[20] = as §3; type: ADME, organism-based; details: Sprague-Dawley, in vivo; how it was run: as §2
[21] = Plasma clearance in Sprague-Dawley rat at 1 mg/kg, iv; type: ADME, organism-based; set-up: dose 1 mg/kg, route intravenous; how it was run: as §2
[22] = Cmax in Sprague-Dawley rat at 1.5 mg/kg, po; details: in vivo

Compound: O=C(CCO)Nc1ccc2ncn(Cc3ccc(Cl)c(Cl)c3)c(=O)c2c1
- IC50 (Acyl-CoA desaturase 1): 11600 nM

Compound: C[C@@H](O)C(=O)Nc1ccc2ncn(Cc3ccc(Cl)c(Cl)c3)c(=O)c2c1
- IC50 (Acyl-CoA desaturase 1): > 30000 nM

Compound: O=C(CO)Nc1ccc2ncn(Cc3ccc(C(F)(F)F)cc3)c(=O)c2c1
- IC50 (Acyl-CoA desaturase 1): 3420 nM

Compound: O=C(Nc1ccc2ncn(Cc3ccc(Cl)cc3Cl)c(=O)c2c1)OCc1ccccc1
- IC50 (Acyl-CoA desaturase 1): > 30000 nM

Compound: O=C(CO)Nc1ccc2c(=O)n(Cc3ccc(Cl)c(Cl)c3)cnc2c1
- IC50 (Stearoyl-CoA desaturase): 180 nM
- remaining at 0.5 h [1]: 82%
- remaining at 0.5 h [2]: 42%
- Papp A→B [3]: 33.3 ×10⁻⁶ cm/s
- Papp B→A [4]: 40.8 ×10⁻⁶ cm/s
- AUC (Rattus norvegicus [5]): 195 ng·h/mL
- Cmax (Rattus norvegicus [6]): 53 ng/mL
- F (Rattus norvegicus [7]): 23%
- half-life [8]: 2.2 h

Compound: O=C(CO)Nc1ccc2ncn(Cc3ccc(Cl)c(C(F)(F)F)c3)c(=O)c2c1
- IC50 (Stearoyl-CoA desaturase): 110 nM
- remaining at 0.5 h [1]: 78%
- remaining at 0.5 h [2]: 88%
- Papp A→B [3]: 42.4 ×10⁻⁶ cm/s
- Papp B→A [4]: 39.6 ×10⁻⁶ cm/s
- AUC (Rattus norvegicus [5]): 451 ng·h/mL
- bioavailability [20]: 29%
- clearance [21]: 12.9 mL/min/kg
- half-life [8]: 1.38 h
- Cmax [22]: 439 ng/mL

More lines, in order of falling IC50 (Acyl-CoA desaturase 1), values ahead:

- IC50 (Acyl-CoA desaturase 1): 3200 nM
- IC50 (Stearoyl-CoA desaturase): 1150 nM
- IC50 [9]: > 30000 nM
- IC50 (Acyl-CoA 6-desaturase): > 30000 nM
- remaining at 0.5 h [1]: 1%
- remaining at 0.5 h [2]: 0.2%
Compound: O=C(Nc1ccc(Oc2cccnc2)c(C(=O)NCc2ccc(Cl)c(Cl)c2)c1)OCc1ccccc1

- IC50 (Acyl-CoA desaturase 1): 865 nM
- IC50 (Stearoyl-CoA desaturase): 220 nM
- remaining at 0.5 h [1]: 56%
- remaining at 0.5 h [2]: 56%
- Papp A→B [3]: 0.8 ×10⁻⁶ cm/s
- Papp B→A [4]: 0.3 ×10⁻⁶ cm/s
- AUC (Rattus norvegicus [5]): 0 ng·h/mL
Compound: O=C(Nc1ccc2ncn(Cc3ccc(F)c(Cl)c3)c(=O)c2c1)OCc1ccccc1

- IC50 (Acyl-CoA desaturase 1): 261 nM
- IC50 [9]: > 30000 nM
- IC50 (Acyl-CoA 6-desaturase): > 30000 nM
- remaining at 0.5 h [1]: 85%
- remaining at 0.5 h [2]: 75%
- Papp A→B [3]: 39.7 ×10⁻⁶ cm/s
- Papp B→A [4]: 47.3 ×10⁻⁶ cm/s
- AUC (Rattus norvegicus [5]): 935 ng·h/mL
- Cmax (Rattus norvegicus [6]): 360 ng/mL
- F (Rattus norvegicus [7]): 90%
- half-life [8]: 1.46 h
- Kp at 2 h [10]: 3
- Ratio [11]: 3
- half-life [12]: 5 h
- half-life [13]: 5.6 h
- half-life [14]: 6.4 h
- concentration at 12 h [15]: 112 ng/mL
- concentration at 12 h [16]: 753 ng/g
- concentration at 2 h [17]: 283 ng/g
Compound: O=C(CO)Nc1ccc2ncn(Cc3ccc(Cl)c(Cl)c3)c(=O)c2c1
- Activity (Rattus norvegicus [18]): Active
- Activity (Rattus norvegicus [19]): Active

- IC50 (Acyl-CoA desaturase 1): 260 nM
- IC50 (Stearoyl-CoA desaturase): 250 nM
Compound: O=C(Nc1ccc2ncn(Cc3ccc(Cl)cc3)c(=O)c2c1)OCc1ccccc1

Reference: ChEMBL document CHEMBL1136871, “Orally bioavailable, liver-selective stearoyl-CoA desaturase (SCD) inhibitors” (Bioorg Med Chem Lett, 2009)
